Calls of active or inactive are those of the source. The rule behind the calls is not given here.
Columns and labels:
[1] = system: RBL-2H3; assay: Antiallergic activity in rat RBL2H3 cells assessed as inhibition of C48/80-induced mast cell degranulation preincubated with compound for 30 mins and then treated with C48/80 for 1 hr by neutral red dye based method; type: functional
Summary of the method: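 RBL-2H3 cells seeded at 3×10⁵/mL and left overnight at 37 °C, 5% CO₂ to adhere. Medium discarded and cells stained with 0.5% neutral red for 3 min. Degranulated cells counted per 100 mast cells. IC50 taken as the concentration giving half-maximal degranulation. DMSO blank.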

[2] = system: RBL-2H3; assay: Antiallergic activity in IgE/Ag-stimulated rat RBL2H3 cells assessed as inhibition of HSA-induced beta-hexosaminidase release preincubated with compound for 30 mins and then stimulated with HSA for 15 mins followed by incubation with P-nitrophenyl-N-acetyl-beta-D-glucosaminide for 2 hrs; type: functional, cell-based
Summary of the method: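 RBL-2H3 cells (3×10⁵/mL) sensitized overnight with anti-DNP IgE at 150 ng·mL⁻¹, then washed twice in PIPES buffer pH 7.0 with glucose and 0.2% BSA. Compound applied for 30 min at 37 °C, then DNP-HSA 20 ng·mL⁻¹ for 15 min; stopped on ice. Supernatant incubated with p-nitrophenyl-N-acetyl-β-D-glucosaminide in citrate pH 4.6 for 2 h at 37 °C. Stopped with carbonate pH 10.2; A405 read. IC50 derived.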

[3] = Lipid/water partition co-efficient, log P of the compound; type: physicochemical
[4] = Dissociation constant, pKa of the compound; type: physicochemical
[5] = system: RBL-2H3; assay: Antiallergic activity in rat RBL2H3 cells assessed as inhibition of C48/80-induced histamine release preincubated with compound for 30 mins followed by C48/80 stimulation for 1 hr; type: functional, cell-based
Summary of the method: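 RBL-2H3 cells seeded at 3×10⁵/mL and adhered overnight at 37 °C, 5% CO₂. Histamine in the supernatant derivatized with o-phthalaldehyde after HCl/NaOH addition. IC50 is the concentration halving histamine release. DMSO blank.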

[6] = system: Mus musculus; assay: Antiallergic activity in mouse assessed as inhibition of histamine-induced increase in capillary permeability by measuring Evans blue dye concentration at 20 mg/kg administered via gavage for 1 week followed by Evans blue dye injection immediately after subcutaneous histamine injection and measured after 15 mins by UV spectrophotometric analysis; type: functional
Summary of the method: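 Mice (20–22 g), 10 per group, half male and half female. Compound suspension gavaged at 20 mg·kg⁻¹ for one week; model group given 0.5% CMC-Na. Backs depilated with 8% sodium sulfide the day before. Histamine phosphate 0.1% (50 μL) injected subcutaneously, with 0.5% Evans blue (25 mg·kg⁻¹) given i.v. via tail vein. Killed after 15 min. Stained skin extracted in acetone–saline for 48 h, centrifuged, OD read at 610 nm.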

[7] = system: Cavia porcellus; assay: In vivo antiallergic activity in guinea pig assessed as protection against histamine-induced bronchospasm at 20 mg/kg, po by Van Arman method relative to control; type: functional
Summary of the method: (§1)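 Male guinea pigs (220–260 g), fasted 24 h with water, six per group. Compound given orally at 20 mg·kg⁻¹ in 1% CMC-Na. Animals then exposed in a closed cage to aerosolized 0.3% histamine chloride (5 mL). Convulsion (preconvulsion) time recorded; stable beyond 10 min counted as protected. Protection % derived from mean time versus control.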

[8] = target: Histamine H1 receptor (Homo sapiens) (UniProt P35367); assay: Binding affinity to H1 receptor (unknown origin) at 0.10 umol/L
[9] = system: Cavia porcellus; assay: In vivo antiallergic activity in histamine-induced bronchospasm guinea pig model assessed as duration of convulsions at 20 mg/kg, po by Van Arman method; type: functional; summary of the method: as §1
[10] = Acute toxicity in ip dosed histamine-induced bronchospasm guinea pig model; type: organism-based, Cavia porcellus; settings: in vivo
[11] = system: Cavia porcellus; assay: In vivo antiallergic activity in histamine-induced bronchospasm guinea pig model assessed as duration of convulsions at 20 mg/kg by Van Arman method
[12] = system: Cavia porcellus; assay: In vivo antiallergic activity in guinea pig assessed as protection against histamine-induced bronchospasm at 20 mg/kg by Van Arman method relative to control

Histamine H1 receptor (Homo sapiens), sequence (P35367 whole entry): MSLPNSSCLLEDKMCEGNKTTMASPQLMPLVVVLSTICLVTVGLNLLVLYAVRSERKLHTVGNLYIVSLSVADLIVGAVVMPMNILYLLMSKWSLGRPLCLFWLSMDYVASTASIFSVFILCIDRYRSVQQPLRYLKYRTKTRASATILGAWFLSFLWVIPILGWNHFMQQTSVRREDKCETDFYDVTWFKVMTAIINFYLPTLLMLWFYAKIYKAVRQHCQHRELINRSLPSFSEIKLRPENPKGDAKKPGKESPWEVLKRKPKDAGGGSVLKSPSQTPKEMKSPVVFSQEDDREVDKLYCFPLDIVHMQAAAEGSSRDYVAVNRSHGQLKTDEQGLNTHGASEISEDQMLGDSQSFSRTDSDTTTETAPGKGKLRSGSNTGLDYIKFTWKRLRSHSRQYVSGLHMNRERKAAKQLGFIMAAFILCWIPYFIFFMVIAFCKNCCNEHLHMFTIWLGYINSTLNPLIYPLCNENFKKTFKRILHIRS

Row | SMILES | IC50 [1] [µM] | IC50 [2] [µM] | logP [3] | pKa [4] | IC50 [5] [µM] | Activity [6] [mg/L] | Activity [7] [%] | Activity [8] | Time [9] [s] | LD50 [10] [mg/kg] | Time [11] [s] | Activity [12] [%]
1 | COc1ccc(CN(CCN(C)C)c2ccc(N)cc2)cc1 | 2.31 | 8.01 | 3.13 | 9.8 | 4.06 | – | – | – | – | – | – | –
2 | COc1ccc(CN(CCN(C)C)c2ccc(C)cn2)cc1 | 0.0289 | 0.0612 | 3.79 | 9.6 | 0.0486 | 62.16 | 74.26 | Active | 371.28 | 335 | – | –
3 | COc1ccc(CCN(CCN(C)C)c2ccc(N)cc2)cc1 | 2.23 | 7.96 | 3.43 | 9.8 | 4.01 | – | – | – | – | – | – | –
4 | CN(C)CCC(c1ccc(Cl)cc1)c1ccccn1 (centres undefined) [CHLORPHENIRAMINE] | 0.0318 | 0.121 | – | – | 0.0536 | 56.13 | – | – | – | – | 367.16 | 73.43
5 | COc1ccc(CN(CCN(C)C)c2ccc(C)cc2)cc1 | 0.0553 | 0.141 | 4.43 | 9.8 | 0.0891 | 53.59 | 69.62 | Active | 348.1 | 401 | – | –
6 | COc1ccc(CCN(CCN(C)C)c2ccc(N)cn2)cc1 | 1.21 | 4.01 | 2.79 | 9.6 | 1.91 | – | – | – | – | – | – | –
7 | COc1ccc(CN(CCN(C)C)c2ccc(N)cn2)cc1 | 1.34 | 4.09 | 2.56 | 9.4 | 2.11 | – | – | – | – | – | – | –
8 | COc1ccc(CCN(CCN(C)C)c2ccc(Cl)cc2)cc1 | 0.0892 | 0.261 | 4.78 | 9.5 | 0.141 | – | – | – | – | – | – | –
9 | COc1ccc(CCN(CCN(C)C)c2ccccn2)cc1 | 0.129 | 0.319 | 3.59 | 9.5 | 0.159 | – | – | – | – | – | – | –
10 | COc1ccc(CN(CCN(C)C)c2ccccc2)cc1 | 0.143 | 0.411 | 3.9 | 9.7 | 0.243 | – | – | – | – | – | – | –
11 | COc1ccc(CCN(CCN(C)C)c2ccc(C)cc2)cc1 | 0.153 | 0.561 | 4.68 | 9.7 | 0.289 | – | – | – | – | – | – | –
12 | COc1ccc(CN(CCN(C)C)c2ccccn2)cc1 [PYRILAMINE] | 0.0815 | 0.132 | 3.32 | 9.7 | 0.0926 | – | – | – | – | – | – | –
13 | COc1ccc(CN(CCN(C)C)c2ccc(Cl)cc2)cc1 | 0.0181 | 0.0712 | 4.47 | 9.6 | 0.0402 | 65.34 | 75.32 | Active | 376.58 | 414 | – | –
14 | COc1ccc(CCN(CCN(C)C)c2ccc(C)cn2)cc1 | 0.0839 | 0.211 | 4.06 | 9.5 | 0.102 | – | – | – | – | – | – | –
15 | COc1ccc(CCN(CCN(C)C)c2ccccc2)cc1 | 0.306 | 1.03 | 4.21 | 9.6 | 0.516 | – | – | – | – | – | – | –
16 | COc1ccc(CCN2CCC(Nc3nc4ccccc4n3Cc3ccc(F)cc3)CC2)cc1 [ASTEMIZOLE] | 0.0533 | 0.156 | – | – | 0.0819 | – | – | – | – | – | – | –
17 | COc1ccc(CN(CCN(C)C)c2ccc(Cl)cn2)cc1 | 0.0106 | 0.0455 | 3.87 | 9.5 | 0.0192 | 71.26 | 79.74 | Active | 398.69 | 324 | – | –
18 | COc1ccc(CCN(CCN(C)C)c2ccc(Cl)cn2)cc1 | 0.0453 | 0.0721 | 4.16 | 9.4 | 0.0531 | 55.67 | 70.22 | Active | 351.1 | 335 | – | –
